Assay results from ChEMBL document CHEMBL1142126, “Triterpenoid pyrazines and benzopyrazines with cytotoxic activity” (J Nat Prod, 2007).

Tests used:
PC-3 = test: Cytotoxicity against human PC3 cells after 72 hrs by MTT assay; type: cell-based; settings: PC-3, 72 h
Method in brief: (§1)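 Cells seeded at 2500-30 000 per well depending on growth characteristics, preincubated 24 h at 37 °C, 5% CO2. Compounds dissolved in 10% DMSO, added as four-fold dilutions, quadruplicate. 72 h exposure at 37 °C, 5% CO2, 100% humidity. MTT added for 1-4 h, formazan dissolved in 10% aqueous SDS (pH 5.5) overnight at 37 °C, OD 540 nm. Survival relative to control wells; TCS50 taken from dose-response curves.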

CCRF-CEM [1] = test: Cytotoxicity against human CEM cells after 72 hrs by MTT assay; type: cell-based; method in brief: as §1
A549 = test: Cytotoxicity against human A549 cells after 72 hrs by MTT assay; type: cell-based; settings: A549, 72 h; method in brief: as §1
CCRF-CEM [2] = test: Cytotoxicity against daunorubicin-resistant CEM-DNR-bulk cells after 72 hrs by MTT assay; type: cell-based; settings: Homo sapiens; method in brief: as §1
K562 = test: Cytotoxicity against human K562 cells after 72 hrs by MTT assay; type: cell-based; settings: K562, 72 h; method in brief: as §1
[3] = Cytotoxicity against human U87-Mg cells after 72 hrs by MTT assay; type: cell-based, U-87MG ATCC; settings: U-87 MG; method in brief: as §1
[4] = Cytotoxicity against human Pgp-positive multidrug-resistant K562-tax cells after 72 hrs by MTT assay; type: ADME, cell-based; method in brief: as §1
SK-MEL-2 = test: Cytotoxicity against human SK-MEL-2 cells after 72 hrs by MTT assay; type: cell-based; settings: SK-MEL-2, 72 h
Method in brief: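 Cells seeded at 2500–30 000/well by growth characteristics, preincubated 24 h at 37 °C, 5% CO2; four-fold dilutions of compound (dissolved in 10% DMSO) added, 72 h exposure at 37 °C, 5% CO2, 100% humidity; quadruplicate. MTT 1–4 h, formazan dissolved in 10% SDS (pH 5.5) overnight, OD 540 nm; survival vs control wells, TCS50 from dose–response curves.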

HT-29 = test: Cytotoxicity against human HT29 cells after 72 hrs by MTT assay; type: cell-based; settings: HT-29, 72 h; method in brief: as §1
[5] = Cytotoxicity against B2-4 cells after 72 hrs by MTT assay; type: cell-based; settings: Homo sapiens, B2-4, 72 h; method in brief: as §1

COC(=O)[C@@]12CC[C@]3(C)[C@H](CC[C@@H]4[C@@]5(C)CC[C@H](OC(C)=O)C(C)(C)[C@@H]5CC[C@]43C)C1=C(C(C)C)C(=O)C2=O
IC50 (PC-3): 14 µM
IC50 (CCRF-CEM [1]): 16 µM
IC50 (A549): 13 µM
IC50 (CCRF-CEM [2]): 5 µM
IC50 (K562): 6 µM
IC50 [3]: 74 µM
IC50 [4]: 9 µM
IC50 (SK-MEL-2): 14 µM
IC50 (HT-29): 7 µM

CC1(C)CC[C@]23CC[C@]4(C)[C@H](CC[C@@H]5[C@@]6(C)Cc7nccnc7C(C)(C)[C@@H]6CC[C@]54C)[C@H]2[C@H]1OC3
IC50 (CCRF-CEM [1]): 250 µM

CC(=O)OC1CC[C@]2(C)[C@H]3CC[C@H]4C5=C(CC[C@@]4(C)[C@]3(C)CC[C@H]2C1(C)C)c1nccnc1[C@H]5C(C)C (some centres not stated)
IC50 (CCRF-CEM [1]): 244 µM

CC(C)C1=C2CC[C@]3(C)[C@H](CC[C@@H]4[C@H]5[C@H]6O[C@@]5(CCC6(C)C)CC[C@]43C)[C@@]2(C)C(=O)C1=O
IC50 (CCRF-CEM [1]): 250 µM

C=C(C)[C@@H]1CC[C@]2(C(=O)OC)CC[C@]3(C)[C@H](CC[C@@H]4[C@@]5(C)Cc6nccnc6C(C)(C)[C@@H]5CC[C@]43C)[C@@H]12
IC50 (CCRF-CEM [1]): 250 µM

CC(=O)OC[C@@]12CC[C@]3(C)[C@H](CC[C@@H]4[C@@]5(C)CCC(OC(C)=O)C(C)(C)[C@@H]5CC[C@]43C)C1=C(C(C)C)c1nccnc12 (some centres not stated)
IC50 (CCRF-CEM [1]): 215 µM

C=C(C)[C@@H]1CC[C@]2(CO)CC[C@]3(C)[C@H](CC[C@@H]4[C@@]5(C)Cc6nc7ccccc7nc6C(C)(C)[C@@H]5CC[C@]43C)[C@@H]12
IC50 (CCRF-CEM [1]): 178 µM

CC(C)[C@@H]1CC[C@]2(CO)CC[C@]3(C)[C@H](CC[C@@H]4[C@@]5(C)Cc6nc7ccccc7nc6C(C)(C)[C@@H]5CC[C@]43C)[C@@H]12
IC50 (CCRF-CEM [1]): 35 µM

COC(=O)[C@]12CC[C@@H](C(C)C)[C@@H]1[C@H]1CC[C@@H]3[C@@]4(C)Cc5nccnc5C(C)(C)[C@@H]4CC[C@@]3(C)[C@]1(C)CC2
IC50 (PC-3): 227 µM
IC50 (CCRF-CEM [1]): 151 µM
IC50 (A549): 220 µM
IC50 [5]: 94 µM
IC50 (CCRF-CEM [2]): 235 µM
IC50 (K562): 201 µM
IC50 [3]: 231 µM
IC50 [4]: 91 µM
IC50 (HT-29): 164 µM

C=C(C)[C@@H]1CC[C@]2(C(=O)O)CC[C@]3(C)[C@H](CC[C@@H]4[C@@]5(C)Cc6nc7ccccc7nc6C(C)(C)[C@@H]5CC[C@]43C)[C@@H]12
IC50 (PC-3): 64 µM
IC50 (CCRF-CEM [1]): 42 µM
IC50 (A549): 48 µM
IC50 (K562): 86 µM
IC50 [4]: 118 µM
IC50 (SK-MEL-2): 192 µM
IC50 (HT-29): 96 µM

CC(C)[C@@H]1CC[C@]2(C(=O)O)CC[C@]3(C)[C@H](CC[C@@H]4[C@@]5(C)Cc6nc7ccccc7nc6C(C)(C)[C@@H]5CC[C@]43C)[C@@H]12
IC50 (PC-3): 103 µM
IC50 (CCRF-CEM [1]): 124 µM
IC50 (A549): 122 µM
IC50 [5]: 99 µM
IC50 (CCRF-CEM [2]): 198 µM
IC50 (K562): 113 µM
IC50 [3]: 148 µM
IC50 [4]: 117 µM
IC50 (HT-29): 123 µM

C=C(C)[C@@H]1CC[C@]2(CO)CC[C@]3(C)[C@H](CC[C@@H]4[C@@]5(C)Cc6nccnc6C(C)(C)[C@@H]5CC[C@]43C)[C@@H]12
IC50 (CCRF-CEM [1]): 101 µM

CC(C)[C@@H]1CC[C@]2(CO)CC[C@]3(C)[C@H](CC[C@@H]4[C@@]5(C)Cc6nccnc6C(C)(C)[C@@H]5CC[C@]43C)[C@@H]12
IC50 (CCRF-CEM [1]): 74 µM

C=C(C)[C@@H]1CC[C@]2(C(=O)OCOC(=O)C(C)(C)C)CC[C@]3(C)[C@H](CC[C@@H]4[C@@]5(C)Cc6nccnc6C(C)(C)[C@@H]5CC[C@]43C)[C@@H]12
IC50 (PC-3): 250 µM
IC50 (CCRF-CEM [1]): 232 µM
IC50 (A549): 51 µM
IC50 (K562): 100 µM
IC50 [4]: 149 µM
IC50 (SK-MEL-2): 250 µM
IC50 (HT-29): 250 µM

CC(=O)OC[C@@]12CC[C@]3(C)[C@H](CC[C@@H]4[C@@]5(C)CC[C@H](OC(C)=O)C(C)(C)[C@@H]5CC[C@]43C)C1=C(C(C)C)C(=O)C2=O
IC50 (PC-3): 208 µM
IC50 (CCRF-CEM [1]): 250 µM
IC50 (A549): 103 µM
IC50 (K562): 250 µM
IC50 [4]: 250 µM
IC50 (SK-MEL-2): 170 µM
IC50 (HT-29): 250 µM

CC(C)C1=C2CC[C@]3(C)[C@H](CC[C@H]4C5[C@H]6O[C@@]5(CCC6(C)C)CC[C@]43C)[C@@]2(C)c2nccnc21 (some centres not stated)
IC50 (CCRF-CEM [1]): 250 µM

CC(C)C1=C2CC[C@]3(C)[C@H](CC[C@@H]4[C@H]5[C@H]6O[C@@]5(CCC6(C)C)CC[C@]43C)[C@@]2(C)c2nc3ccccc3nc21
IC50 (CCRF-CEM [1]): 250 µM

COC(=O)[C@]12CC[C@@H](C(C)C)[C@@H]1[C@H]1CC[C@@H]3[C@@]4(C)Cc5nc6ccccc6nc5C(C)(C)[C@@H]4CC[C@@]3(C)[C@]1(C)CC2
IC50 (CCRF-CEM [1]): 250 µM

CC1(C)CC[C@]23CC[C@]4(C)[C@H](CC[C@@H]5[C@@]6(C)Cc7nc8ccccc8nc7C(C)(C)[C@@H]6CC[C@]54C)[C@H]2[C@H]1OC3
IC50 (CCRF-CEM [1]): 250 µM

C=C(C)[C@@H]1CC[C@]2(C(=O)OCOC(C)=O)CC[C@]3(C)[C@H](CC[C@@H]4[C@@]5(C)Cc6nccnc6C(C)(C)[C@@H]5CC[C@]43C)[C@@H]12
IC50 (PC-3): 35 µM
IC50 (CCRF-CEM [1]): 12 µM
IC50 (A549): 1 µM
IC50 (K562): 2 µM
IC50 [4]: 35 µM
IC50 (SK-MEL-2): 69 µM
IC50 (HT-29): 77 µM

COC(=O)[C@@]12CC[C@]3(C)[C@@H](CC[C@@H]4[C@@]5(C)CCC(OC(C)=O)C(C)(C)[C@@H]5CC[C@]43C)C1=C(C(C)C)c1nccnc12 (some centres not stated)
IC50 (CCRF-CEM [1]): 250 µM

COC(=O)[C@@]12CC[C@]3(C)[C@H](CC[C@@H]4[C@@]5(C)CCC(OC(C)=O)C(C)(C)[C@@H]5CC[C@]43C)C1=C(C(C)C)c1nc3ccccc3nc12 (some centres not stated)
IC50 (CCRF-CEM [1]): 192 µM

C=C(C)[C@@H]1CC[C@]2(C(=O)OC)CC[C@]3(C)[C@H](CC[C@@H]4[C@@]5(C)Cc6nc7ccccc7nc6C(C)(C)[C@@H]5CC[C@]43C)[C@@H]12
IC50 (PC-3): 250 µM
IC50 (CCRF-CEM [1]): 250 µM
IC50 (A549): 250 µM
IC50 [5]: 47 µM
IC50 (CCRF-CEM [2]): 250 µM
IC50 (K562): 245 µM
IC50 [3]: 250 µM
IC50 [4]: 250 µM
IC50 (HT-29): 250 µM

CC(=O)OC[C@@]12CC[C@]3(C)[C@@H](CC[C@@H]4[C@@]5(C)CCC(OC(C)=O)C(C)(C)[C@@H]5CC[C@]43C)C1=C(C(C)C)c1nc3ccccc3nc12 (some centres not stated)
IC50 (PC-3): 233 µM
IC50 (CCRF-CEM [1]): 106 µM
IC50 (A549): 101 µM
IC50 (K562): 70 µM
IC50 [4]: 234 µM
IC50 (SK-MEL-2): 231 µM
IC50 (HT-29): 229 µM

CC1(C)CC[C@]23CC[C@]4(C)[C@H](CC[C@@H]5[C@@]6(C)CC[C@H](O)C(C)(C)[C@@H]6CC[C@]54C)[C@H]2[C@H]1OC3 [ALLOBETULIN]
IC50 (CCRF-CEM [1]): 250 µM

CC1(C)CC[C@]23CC[C@]4(C)[C@H](CC[C@@H]5[C@@]6(C)CCC(=O)C(C)(C)[C@@H]6CC[C@]54C)[C@H]2[C@H]1O3 [ALLOBETULONE]
IC50 (CCRF-CEM [1]): 250 µM

C=C(C)[C@@H]1CC[C@]2(C(=O)O)CC[C@]3(C)[C@H](CC[C@@H]4[C@@]5(C)CC[C@H](O)C(C)(C)[C@@H]5CC[C@]43C)[C@@H]12 [BETULINIC ACID]
IC50 (CCRF-CEM [1]): 30 µM

C=C(C)[C@@H]1CC[C@]2(CO)CC[C@]3(C)[C@H](CC[C@@H]4[C@@]5(C)CC[C@H](O)C(C)(C)[C@@H]5CC[C@]43C)[C@@H]12 [BETULIN]
IC50 (CCRF-CEM [1]): 250 µM

C=C(C)[C@@H]1CC[C@]2(C(=O)O)CC[C@]3(C)[C@H](CC[C@@H]4[C@@]5(C)CCC(=O)C(C)(C)[C@@H]5CC[C@]43C)[C@@H]12 [BETUNOLIC ACID]
IC50 (PC-3): 15 µM
IC50 (CCRF-CEM [1]): 20 µM
IC50 (A549): 15 µM
IC50 (K562): 6 µM
IC50 [3]: 159 µM
IC50 [4]: 17 µM
IC50 (SK-MEL-2): 26 µM
IC50 (HT-29): 17 µM

CC(C)[C@@H]1CC[C@]2(C(=O)O)CC[C@]3(C)C(CCC4[C@@]5(C)CC[C@H](O)C(C)(C)C5CC[C@]43C)C12 (some centres not stated) [DIHYDROBETULINIC ACID]
IC50 (CCRF-CEM [1]): 7 µM

CC(C)[C@@H]1CC[C@]2(C(=O)O)CC[C@]3(C)[C@H](CC[C@@H]4[C@@]5(C)CCC(=O)C(C)(C)[C@@H]5CC[C@]43C)[C@@H]12 [DIHYDROBETULONIC ACID]
IC50 (CCRF-CEM [1]): 2 µM

C=C(C)[C@@H]1CC[C@]2(C(=O)OC)CC[C@]3(C)[C@H](CC[C@@H]4[C@@]5(C)CCC(=O)C(C)(C)[C@@H]5CC[C@]43C)[C@@H]12 [METHYL BETULONATE]
IC50 (CCRF-CEM [1]): 250 µM

COC(=O)[C@]12CC[C@@H](C(C)C)[C@@H]1[C@H]1CC[C@@H]3[C@@]4(C)CCC(=O)C(C)(C)[C@@H]4CC[C@@]3(C)[C@]1(C)CC2 [METHYL DIHYDROBETULONATE]
IC50 (CCRF-CEM [1]): 173 µM
